Results: ChEMBL document CHEMBL1629563, “Pharmacokinetic and safety evaluation of BILR 355, a second-generation nonnucleoside reverse transcriptase inhibitor, in healthy volunteers” (Antimicrob Agents Chemother, 2008)

How the values were obtained:
Homo sapiens [1] = test: Toxicity in healthy human assessed as occurrence of diarrhea at 62.5 mg, po administered as single dose coadministered with 100 mg of ritonavir; assay type: organism-based; conditions: in vivo
Homo sapiens [2] = test: Toxicity in healthy human assessed as occurrence of maculopapular rash at 12.5 mg, po administered as single dose coadministered with 100 mg of ritonavir; assay type: organism-based; conditions: in vivo
[3] = Half life in high fat fed healthy human at 50 mg, po administered as single dose coadministered with 100 mg of ritonavir; assay type: ADME, organism-based; conditions: in vivo
Homo sapiens [4] = test: Toxicity in healthy human assessed as occurrence of headache at 75 mg, po administered as single dose relative to control; assay type: organism-based; conditions: in vivo
[5] = AUC (0 to infinity) in healthy human at 62.5 mg, po administered as single dose coadministered with 100 mg of ritonavir; assay type: ADME, organism-based; set-up: dose 62.5 mg, time infinity, route oral; conditions: plasma
Procedure, shortened: (§1)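 Healthy male volunteers, fasted. Ritonavir 100 mg given 10 h before and again together with single oral BILR 355 in PEG solution. EDTA plasma sampled predose to 144 h. LC-MS/MS assay after protein precipitation. Noncompartmental analysis, AUC by linear up/log down trapezoidal rule; Vss = CL/F·(MRTp.o. − 1/Ka).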

[6] = Mean residence time in healthy human at 12.5 mg, po administered as single dose; assay type: ADME, organism-based; conditions: in vivo
Homo sapiens [7] = test: Toxicity in healthy human assessed as occurrence of constipation at 25 mg, po administered as single dose relative to control; assay type: organism-based; conditions: in vivo
[8] = Apparent volume of distribution at steady state in healthy human at 12.5 mg, po administered as single dose coadministered with 100 mg of ritonavir; assay type: ADME, organism-based; conditions: in vivo, read-out: Vss/F; procedure, shortened: as §1
[9] = Renal clearance in healthy human at 87.5 mg, po administered as single dose coadministered with 100 mg of ritonavir by high-pressure liquid chromatography-tandem mass spectrometry/mass spectrometry method; assay type: ADME, organism-based, Kidney; conditions: in vivo, read-out: CL_renal (converted)
Procedure, shortened: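 Healthy male volunteers, fasted overnight, got one oral dose in PEG solution with 200 ml water. Ritonavir 100 mg was given 10 h before and again with the dose. Urine was collected quantitatively over 0–6, 6–24 and 24–72 h and stored at −20°C, then assayed by validated HPLC-MS/MS. CLR = amount excreted unchanged over an interval / plasma AUC over the same interval.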

[10] = Cmax in healthy human at 87.5 mg, po administered as single dose coadministered with 100 mg of ritonavir by high-pressure liquid chromatography-tandem mass spectrometry/mass spectrometry method; assay type: ADME, organism-based; set-up: dose 87.5 mg, route oral; conditions: in vivo
Procedure, shortened: (§2)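 Healthy male volunteers, fasted overnight, got one oral dose of BILR 355 in PEG solution with 200 ml water. Ritonavir 100 mg was given 10 h before and again with the dose. Plasma was sampled (EDTA) from predose to 144 h and assayed by validated LC-MS/MS. Cmax and Vz/F came from noncompartmental analysis. Vss/F = CL/F·(MRTp.o. − 1/Ka), with Ka from compartmental modelling.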

Homo sapiens [11] = test: Toxicity in healthy human assessed as occurrence of palpitations at 75 mg, po administered as single dose relative to control; assay type: organism-based; conditions: in vivo
[12] = AUC (0 to last) in healthy human at 62.5 mg, po administered as single dose coadministered with 100 mg of ritonavir; assay type: ADME, organism-based; set-up: dose 62.5 mg, time 0 - last, route oral; conditions: plasma; procedure, shortened: as §1
[13] = Apparent volume of distribution at steady state in healthy human at 100 mg, po administered as single dose; assay type: ADME, organism-based; conditions: in vivo, read-out: Vss/F
Procedure, shortened: (§3)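 Healthy male volunteers, six active plus two placebo per dose group, single oral dose in PEG solution with 200 ml water after overnight fast; breakfast 60 to 90 min post-dose. EDTA plasma sampled predose to 144 h. Assayed by validated LC-MS/MS after protein precipitation. Noncompartmental analysis, AUC by linear up/log down trapezoidal rule; Vss = CL/F·(MRTp.o. − 1/Ka).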

Homo sapiens [14] = test: Toxicity in healthy human assessed as occurrence of increase in alanine aminotransferase level at 75 mg, po administered as single dose relative to control; assay type: organism-based; conditions: in vivo
[15] = Mean residence time in healthy human at 37.5 mg, po administered as single dose coadministered with 100 mg of ritonavir; assay type: ADME, organism-based; conditions: in vivo
[16] = Apparent oral clearance in healthy human at 5 mg, po administered as single dose; assay type: ADME, organism-based; conditions: in vivo; procedure, shortened: as §3
[17] = Cmax in healthy human at 12.5 mg, po administered as single dose coadministered with 100 mg of ritonavir by high-pressure liquid chromatography-tandem mass spectrometry/mass spectrometry method; assay type: ADME, organism-based; set-up: dose 12.5 mg, route oral; conditions: in vivo; procedure, shortened: as §2
Homo sapiens [18] = test: Toxicity in healthy human assessed as occurrence of flatulence at 1 mg, po administered as single dose relative to control; assay type: organism-based; conditions: in vivo
Homo sapiens [19] = test: Toxicity in healthy human assessed as occurrence of palpitations at 25 mg, po administered as single dose relative to control; assay type: organism-based; conditions: in vivo
Homo sapiens [20] = test: Toxicity in healthy human assessed as occurrence of headache at 5 mg, po administered as single dose relative to control; assay type: organism-based; conditions: in vivo
[21] = Renal clearance in healthy human at 37.5 mg, po administered as single dose coadministered with 100 mg of ritonavir by high-pressure liquid chromatography-tandem mass spectrometry/mass spectrometry method; assay type: ADME, organism-based, Kidney; conditions: in vivo, read-out: CL_renal (converted)
[22] = Mean residence time in healthy human at 62.5 mg, po administered as single dose coadministered with 100 mg of ritonavir; assay type: ADME, organism-based; conditions: in vivo
Homo sapiens [23] = test: Toxicity in healthy human assessed as occurrence of maculopapular rash at 75 mg, po administered as single dose relative to control; assay type: organism-based; conditions: in vivo
[24] = Renal clearance in healthy human at 50 mg, po administered as single dose coadministered with 100 mg of ritonavir by high-pressure liquid chromatography-tandem mass spectrometry/mass spectrometry method; assay type: ADME, organism-based, Kidney; conditions: in vivo, read-out: CL_renal (converted)
Homo sapiens [25] = test: Toxicity in healthy human assessed as occurrence of fatigue at 25 mg, po administered as single dose relative to control; assay type: organism-based; conditions: in vivo
[26] = Half life in healthy human at 37.5 mg, po administered as single dose coadministered with 100 mg of ritonavir; assay type: ADME, organism-based; conditions: in vivo
[27] = Mean residence time in healthy human at 50 mg, po administered as single dose; assay type: ADME, organism-based; conditions: in vivo
Homo sapiens [28] = test: Toxicity in healthy human assessed as occurrence of frequent bowel movements at 12.5 mg, po administered as single dose relative to control; assay type: organism-based; conditions: in vivo
Homo sapiens [29] = test: Toxicity in healthy human assessed as occurrence of diarrhea at 25 mg, po administered as single dose coadministered with 100 mg of ritonavir; assay type: organism-based; conditions: in vivo
[30] = AUC (0 to infinity) in high fat fed healthy human at 50 mg, po administered as single dose coadministered with 100 mg of ritonavir; assay type: ADME, organism-based; set-up: dose 50 mg, time infinity, route oral; conditions: plasma
Procedure, shortened: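 Fed cohort of 6 healthy men given an FDA-type high-fat breakfast (about 150, 250 and 500 to 600 cal from protein, carbohydrate and fat) 30 min before dosing. Ritonavir 100 mg given 10 h earlier and again with the single oral dose in PEG solution. Plasma sampled to 144 h, LC-MS/MS, noncompartmental analysis.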

Homo sapiens [31] = test: Toxicity in healthy human assessed as occurrence of frequent bowel movements at 25 mg, po administered as single dose relative to control; assay type: organism-based; conditions: in vivo
[32] = Apparent volume of distribution in terminal phase in healthy human at 5 mg, po administered as single dose coadministered with 100 mg of ritonavir; assay type: ADME, organism-based; conditions: in vivo, read-out: Vz/F; procedure, shortened: as §2
[33] = Tmax in healthy human at 25 mg, po administered as single dose; assay type: ADME, organism-based; conditions: in vivo

## CCN1c2ncc(CCOc3cc[n+]([O-])c4ccccc34)cc2C(=O)N(C)c2cccnc21 [BILR 355]
Homo sapiens [1]
  Activity: 0%
Homo sapiens [2]
  Activity: 0%
[3]
  half-life: 11 h
Homo sapiens [4]
  Activity: 0%
[5]
  AUC(0-inf): 7630 ng·h/mL
[6]
  MRT: 6.12 h
Homo sapiens [7]
  Activity: 16.7%
[8]
  Vd/F: 153 L
[9]
  CL renal: 8.2 mL/min
[10]
  Cmax: 838 ng/mL
Homo sapiens [11]
  Activity: 16.7%
[12]
  AUC(0-t): 7480 ng·h/mL
[13]
  Vd/F: 163 L
Homo sapiens [14]
  Activity: 0%
[15]
  MRT: 16.9 h
[16]
  CL/F: 2480 mL/min
[17]
  Cmax: 74.1 ng/mL
Homo sapiens [18]
  Activity: 0%
Homo sapiens [19]
  Activity: 0%
Homo sapiens [20]
  Activity: 0%
[21]
  CL renal: 4.92 mL/min
[22]
  MRT: 14 h
Homo sapiens [23]
  Activity: 0%
[24]
  CL renal: 4.87 mL/min
Homo sapiens [25]
  Activity: 0%
[26]
  half-life: 11 h
[27]
  MRT: 3.2 h
Homo sapiens [28]
  Activity: 0%
Homo sapiens [29]
  Activity: 0%
[30]
  AUC(0-inf): 8300 ng·h/mL
Homo sapiens [31]
  Activity: 0%
[32]
  Vd/F: 153 L
[33]
  Tmax: 0.833 h
